Results on 4 molecules are retold here after ChEMBL document CHEMBL3612041, “Combating highly resistant emerging pathogen Mycobacterium abscessus and Mycobacterium tuberculosis with novel salicylanilide esters and carbamates” (Eur J Med Chem, 2015).

Data set [1] can be described thus: Solubility of the compound in RPMI-1640/Sula media by spectrophotometric analysis. The format is physicochemical. A digest of the protocol:
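Solubility measured under assay conditions in RPMI and Sula media with 1 v/v% DMSO. Undissolved compound removed on a PVDF filter. 120 µL filtrate mixed with 80 µL acetonitrile, and concentration measured spectrophotometrically.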

For data set [2], the system named is Mycobacteroides abscessus. The experiment in a line: Antimycobacterial activity against Mycobacterium abscessus ATCC 19977 after 7 days by serial dilution method. Type of data set: functional. To be noted: for MIC: Mycobacteroides abscessus, ATCC 19977, 168 h. A digest of the protocol: (§1)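 Serial dilution in in-house Sula semisynthetic medium, pH 6.5. Compounds added as DMSO solutions at 10 doses, final 0.05–100 µg/mL. Incubation at 37 °C, 7 days for M. abscessus and 28 days for M. tuberculosis strains. MIC taken as the lowest concentration giving visible growth inhibition, confirmed by CFU on drug-free Löwenstein-Jensen medium after further equal incubation. Repeated at least twice.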

The test system of data set [3] is Mycobacterium tuberculosis. Description: Antimycobacterial activity against Mycobacterium tuberculosis H37Rv ATCC 27294 after 28 days by serial dilution method. To be noted: for MIC: Mycobacterium tuberculosis, H37Rv ATCC 27294, 672 h. Type of data set: functional. A digest of the protocol: as §1
In a further data set the test system is MONO-MAC-6. The experiment in a line: Cytostatic activity against human MONO-MAC-6 cells assessed as cell viability after 16 hrs by MTT assay. The format is cell-based. To be noted: MONO-MAC-6, 16 h. A digest of the protocol: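 MonoMac6 cells kept in RPMI-1640 with 10% FCS, 2 mM L-glutamine and gentamycin at 37 °C, 5% CO2. Cells plated 10⁵ per well and treated after 24 h for 16 h in serum-free RPMI (1.0 v/v% DMSO), 5×10⁻² to 10² µM. MTT at 367 µg/mL final for 3.5 h, crystals dissolved in DMSO, OD540 minus OD620. Cytotoxicity % versus untreated control fitted sigmoidally for IC50. Two independent experiments, 4–8 parallels.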
Background: Tetrazolium dyes change colour on reduction, which living cells bring about.

The nature of data set [4]: Selectivity index, ratio of IC50 for human MONO-MAC-6 cells to MIC for Mycobacterium abscessus ATCC 19977. Type of data set: toxicity. To be noted: read-out: Selectivity Index.
Data set [5] in a line: Selectivity index, ratio of IC50 for human MONO-MAC-6 cells to MIC for Mycobacterium tuberculosis H37Rv ATCC 27294. The format is toxicity. As to conditions: read-out: Selectivity Index.
Data set [6] can be described thus: Retention time of the compound in DMSO at 0.75 mg/ml measured at 0 min by RP-HPLC analysis. To be noted: 0 h. Type of data set: physicochemical. A digest of the protocol:
(§2)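 Stability in DMSO at 0.75 mg/ml, monitored by RP-HPLC on a C18 4.6×150 mm column. Gradient 0–100% B (A: 0.1% TFA in water; B: 0.1% TFA in acetonitrile-water 80:20), 1 ml/min, ambient temperature. Sampled at 0 min and after 29 h, detection at 280 or 220 nm.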

Data set [7] is described as follows: Retention time of the compound in DMSO at 0.75 mg/ml measured after 29 hrs by RP-HPLC analysis. Type of data set: physicochemical. A digest of the protocol:
as §2

Data set [8] is described as follows: Retention time of the compound in serum-free RPMI-1640 medium containing 10% DMSO at 0.5 mg/ml after 5 hrs by RP-HPLC analysis. Type of data set: physicochemical. The method, boiled down:
(§3)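 Stability in serum-free RPMI-1640 with 10% DMSO at 0.5 mg/ml, monitored by RP-HPLC on a C18 column. Gradient of 0.1% TFA water/acetonitrile-water, 1 ml/min, ambient temperature. Peaks identified by ESI-MS.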

A short description of data set [9]: Half life of the compound in serum-free RPMI-1640 medium at 0.75 mg/ml by RP-HPLC analysis. Type of data set: ADME.
Data set [10] is described as follows: Retention time of the compound in serum-free RPMI-1640 medium containing 10% DMSO at 0.5 mg/ml after 30 mins by RP-HPLC analysis. Type of data set: physicochemical. To be noted: 0.5 h. A digest of the protocol:
as §3

Data set [11] has as its system Mycobacteroides abscessus. The experiment in a line: Potency index, ratio of ciprofloxacin MIC to compound MIC for Mycobacterium abscessus ATCC 19977. The format is functional.
Data set [12] has as its system Mycobacteroides abscessus. The experiment in a line: Potency index, ratio of gentamicin MIC to compound MIC for Mycobacterium abscessus ATCC 19977. Type of data set: functional.
Data set [13] in a line: Drug level in serum-free RPMI-1640 medium treated with [4-bromo-2-[[4-(trifluoromethyl)phenyl]carbamoyl]phenyl] 5-chloropyrazine-2-carboxylate at 0.75 mg/ml after 29 hrs by ESI-MS spectra analysis. The format is physicochemical.
The nature of data set [14]: Drug level in serum-free RPMI-1640 medium treated with [4-bromo-2-[[4-(trifluoromethyl)phenyl]carbamoyl]phenyl] N-(3-chloropropyl)carbamate at 0.75 mg/ml after 6 hrs by RP-HPLC analysis. The format is physicochemical.

In brackets after ≈: the same amount, converted by molar mass.

For the molecule `O=C(Oc1ccc(Br)cc1C(=O)Nc1ccc(C(F)(F)F)cc1)c1cnc(Cl)cn1`, the solubility (usually the concentration that dissolves in the medium under given conditions) in data set [1] is < 100 µM. Also, the Activity in data set [2] and in [3] was 0 CFU throughout. For the same molecule, the MIC (usually the least concentration at which growth counts as inhibited) in data set [2] worked out at 5 µM (≈ 2.5 µg/mL); in data set [3], 1 µM (≈ 0.501 µg/mL). Besides, the IC50 (usually the concentration at which inhibition is half-maximal) in the data set on MONO-MAC-6 was 1.1 µM. The selectivity ratio in [4] amounted to 0.2; in data set [5] it was 1.1. The Retention_time in [6], in data set [7], in data set [8] and in data set [10] was 24 min in each case. Also, in [9], the half-life (usually the time in which the quantity being followed falls by half) at 0.75 mg/ml was 3.7 h.

For `O=C(NCCCCl)Oc1ccc(Br)cc1C(=O)Nc1ccc(C(F)(F)F)cc1`, in data set [1], the solubility is < 50 µM. Moreover, the results for the Activity in [2] and in data set [3] were 0 CFU and 8 CFU, respectively. In addition, the MIC in data set [2] amounted to 0.2 µM (≈ 0.0959 µg/mL); in data set [3] it was 1 µM (≈ 0.48 µg/mL). Also, the IC50 in the data set with MONO-MAC-6 came to 5.7 µM. Moreover, the values for the selectivity ratio in data set [4] and in data set [5] were 28.5 and 5.7, respectively. The figures for the Ratio in [11] and in data set [12] were 15 and 53, respectively. The Retention_time in [6], in [7] and in data set [10] was 22.6 min in each case. For the same molecule, the half-life at 0.75 mg/ml in [9] turned out to be 0.183 h.

On to `O=C(Nc1ccc(C(F)(F)F)cc1)c1cc(Br)ccc1O`, for which the solubility in data set [1] is < 100 µM. Also, the Activity amounted to 0 CFU in [2] and 2 CFU in data set [3]. Besides, the MIC in data set [2] was 13.9 µM (≈ 5.01 µg/mL); in [3], 1.4 µM (≈ 0.504 µg/mL). Also, in the data set on MONO-MAC-6, the IC50 turned out to be 7.6 µM. Besides, the selectivity ratio stood at 0.5 in [4] and 5.4 in data set [5]. Besides, the Drug metabolism result in data set [13] and in data set [14] was “metabolite_detected” in each case.

Turning to `O=C(O)c1cnc(Cl)cn1`, in data set [1], the solubility is < 500 µM. Further, the MIC in data set [2] and in data set [3] was > 633 µM throughout. The molecule further gave a Retention_time in [8] of 12.3 min. The Drug metabolism result in data set [13] is “metabolite_detected”.
